Source: ChEMBL document CHEMBL1240314, “Small-molecule inhibitor of p53 binding to mitochondria protects mice from gamma radiation” (2006)
Active and inactive are the calls of the source.

Columns and labels:
MCF7 [1] = experiment: Induction of Puma gene expression in UV-induced human MCF7 cells; type: functional, cell-based
Summary of the method: (§1)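 Northern blot: 10 mg RNA (so in the source) isolated 18 h after UV (8.5 J m–2) or doxorubicin (125 mg ml–1 as printed) from MCF7 or U2OS cells and p53-knockdown (lentiviral shRNA) counterparts; hybridized with 32P-labeled full-length cDNA probes for Bax, Noxa, Puma; 18S rRNA loading control.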

MCF7 [2] = experiment: Induction of Noxa gene expression in human MCF7 cells; type: functional, cell-based; summary of the method: as §1
U2OS = experiment: Induction of Noxa gene expression in doxorubicin-induced human U2OS cells; type: functional, cell-based; summary of the method: as §1
[3] = biological target: Cellular tumor antigen p53 (Mus musculus) (UniProt P02340); experiment: Binding affinity to p53 in gamma irradiated mouse thymocyte assessed as cytosolic Bcl-2 concentration at 10 uM after 2 hrs
Chain of Cellular tumor antigen p53 (Mus musculus) (P02340 whole entry): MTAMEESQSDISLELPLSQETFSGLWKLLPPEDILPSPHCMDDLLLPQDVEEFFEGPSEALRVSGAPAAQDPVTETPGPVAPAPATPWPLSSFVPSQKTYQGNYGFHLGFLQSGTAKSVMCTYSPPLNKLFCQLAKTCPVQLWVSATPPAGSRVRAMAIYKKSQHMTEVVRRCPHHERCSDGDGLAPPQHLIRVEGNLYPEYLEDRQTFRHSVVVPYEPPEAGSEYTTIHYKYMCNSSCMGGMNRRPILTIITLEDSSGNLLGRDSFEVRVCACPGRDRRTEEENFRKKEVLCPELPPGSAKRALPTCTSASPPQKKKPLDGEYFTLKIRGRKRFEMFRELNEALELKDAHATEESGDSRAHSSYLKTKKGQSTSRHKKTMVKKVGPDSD

[4] = biological target: Cellular tumor antigen p53 (Homo sapiens) (UniProt P04637); experiment: Inhibition of p53-dependent transcription of puma in UV-induced human MCF7 cells; type: cell-based
Chain of Cellular tumor antigen p53 (Homo sapiens) (P04637 whole entry, looked up): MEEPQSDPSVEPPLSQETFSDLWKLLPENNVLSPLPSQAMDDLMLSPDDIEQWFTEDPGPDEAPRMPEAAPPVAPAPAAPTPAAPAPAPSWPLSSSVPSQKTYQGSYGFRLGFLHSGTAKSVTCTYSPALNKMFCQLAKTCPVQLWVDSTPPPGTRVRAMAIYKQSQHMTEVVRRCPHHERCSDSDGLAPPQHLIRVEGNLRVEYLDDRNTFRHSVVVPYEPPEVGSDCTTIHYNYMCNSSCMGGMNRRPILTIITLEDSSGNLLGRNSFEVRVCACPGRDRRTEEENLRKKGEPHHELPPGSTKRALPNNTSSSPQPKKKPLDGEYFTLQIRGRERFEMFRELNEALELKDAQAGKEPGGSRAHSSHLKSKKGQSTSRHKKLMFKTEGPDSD
Summary of the method: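 Northern analysis of MCF7 cells, p53 wild-type and shRNA p53-knockdown. Induction by UV 8.5 J m–2 or Dox […]. RNA isolated 18 h after treatment; 10 µg hybridised with 32P-labelled full-length cDNA probes for Bax, Noxa or Puma. 18S rRNA used as loading control.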

MCF7 [5] = experiment: Induction of Bax gene expression in UV-induced human MCF7 cells; type: functional, cell-based; summary of the method: as §1

NS(=O)(=O)C#Cc1ccccc1
inactive: Activity (MCF7 [1]) | Activity (MCF7 [2]) | Activity (U2OS) | Activity [3] | inhibition [4] | Activity (MCF7 [5])
